Laboratory results as given in ChEMBL document CHEMBL3120104, “Discovery of the first C-nucleoside HCV polymerase inhibitor (GS-6620) with demonstrated antiviral response in HCV infected patients” (J Med Chem, 2014).

Assays:
Hepatitis C virus [1] = assay: Antiviral activity against HCV genotype 1 infected in human patient assessed as viral load reduction at 450 mg administered as solution bid relative to baseline control; format: functional, Hepacivirus hominis
Method in brief: (§1)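 Randomized, double-blind, placebo-controlled, multiple-dose, dose-escalation trial in treatment-naive patients chronically infected with HCV genotype 1. Cohorts had eight active and two placebo subjects. Doses ran from 50 mg once daily to 900 mg BID, fed or fasted, for 5 days. Read-out was median viral load change (log10 IU/mL) from baseline.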

Hepatitis C virus [2] = assay: Antiviral activity against HCV genotype 1 infected in human patient assessed as viral load reduction at 900 mg administered as tablet formulation bid for 5 days relative to baseline control; format: functional, Hepacivirus hominis; method in brief: as §1
Hepatitis C virus [3] = assay: Antiviral activity against HCV genotype 1 infected in human patient assessed as viral load reduction at 900 mg, bid relative to placebo; format: functional, Hepacivirus hominis
Homo sapiens = assay: Toxicity in human patient infected with HCV genotype 1 administered twice a day for 5 days; format: organism-based; settings: in vivo, 120 h
Method in brief: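 Randomized, double-blind, placebo-controlled multiple-dose escalation in treatment-naive patients chronically infected with HCV genotype 1. Nine cohorts (8 active, 2 placebo each) received 50 mg once daily up to 900 mg BID, fed or fasted, for 5 days. Safety, tolerability and viral load were assessed.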

[4] = Metabolic stability in serum (unknown origin); format: ADME
Hepatitis C virus [5] = assay: Antiviral activity against HCV genotype 2a; format: functional, organism-based, Hepacivirus hominis; settings: pooled result: one value given for 8 cell lines, strains, targets or settings
Method in brief: (§2)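 Multiplex replicon assay carrying a renilla luciferase reporter, with stable GT1b, 1a and 2a replicons and chimeric 2b, 3a, 4a, 5a and 6a replicons. 2000 replicon cells/well in medium without Geneticin. Ten-step 1:3 serial dilutions, four replicates, 0.44% DMSO final. Incubated 3 days at 37 °C, 5% CO₂. Luminescence normalised to DMSO wells and to protease-inhibitor (ITMN-191) wells. EC50 from a four-parameter Hill fit.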

Hepatitis C virus [6] = assay: Antiviral activity against HCV genotype 1b infected in human HuH7 cells assessed as inhibition of viral replication after 3 days by luminescence assay; format: functional, organism-based, Hepacivirus hominis; settings: Huh-7, 72 h; method in brief: as §2
[7] = target: DNA-directed RNA polymerase, mitochondrial (Homo sapiens) (UniProt O00411); assay: Inhibition of mitochondrial RNA polymerase (unknown origin) assessed as inhibition of single nucleotide incorporation; settings: concentration not given here
Sequence of DNA-directed RNA polymerase, mitochondrial (Homo sapiens) (O00411 whole entry): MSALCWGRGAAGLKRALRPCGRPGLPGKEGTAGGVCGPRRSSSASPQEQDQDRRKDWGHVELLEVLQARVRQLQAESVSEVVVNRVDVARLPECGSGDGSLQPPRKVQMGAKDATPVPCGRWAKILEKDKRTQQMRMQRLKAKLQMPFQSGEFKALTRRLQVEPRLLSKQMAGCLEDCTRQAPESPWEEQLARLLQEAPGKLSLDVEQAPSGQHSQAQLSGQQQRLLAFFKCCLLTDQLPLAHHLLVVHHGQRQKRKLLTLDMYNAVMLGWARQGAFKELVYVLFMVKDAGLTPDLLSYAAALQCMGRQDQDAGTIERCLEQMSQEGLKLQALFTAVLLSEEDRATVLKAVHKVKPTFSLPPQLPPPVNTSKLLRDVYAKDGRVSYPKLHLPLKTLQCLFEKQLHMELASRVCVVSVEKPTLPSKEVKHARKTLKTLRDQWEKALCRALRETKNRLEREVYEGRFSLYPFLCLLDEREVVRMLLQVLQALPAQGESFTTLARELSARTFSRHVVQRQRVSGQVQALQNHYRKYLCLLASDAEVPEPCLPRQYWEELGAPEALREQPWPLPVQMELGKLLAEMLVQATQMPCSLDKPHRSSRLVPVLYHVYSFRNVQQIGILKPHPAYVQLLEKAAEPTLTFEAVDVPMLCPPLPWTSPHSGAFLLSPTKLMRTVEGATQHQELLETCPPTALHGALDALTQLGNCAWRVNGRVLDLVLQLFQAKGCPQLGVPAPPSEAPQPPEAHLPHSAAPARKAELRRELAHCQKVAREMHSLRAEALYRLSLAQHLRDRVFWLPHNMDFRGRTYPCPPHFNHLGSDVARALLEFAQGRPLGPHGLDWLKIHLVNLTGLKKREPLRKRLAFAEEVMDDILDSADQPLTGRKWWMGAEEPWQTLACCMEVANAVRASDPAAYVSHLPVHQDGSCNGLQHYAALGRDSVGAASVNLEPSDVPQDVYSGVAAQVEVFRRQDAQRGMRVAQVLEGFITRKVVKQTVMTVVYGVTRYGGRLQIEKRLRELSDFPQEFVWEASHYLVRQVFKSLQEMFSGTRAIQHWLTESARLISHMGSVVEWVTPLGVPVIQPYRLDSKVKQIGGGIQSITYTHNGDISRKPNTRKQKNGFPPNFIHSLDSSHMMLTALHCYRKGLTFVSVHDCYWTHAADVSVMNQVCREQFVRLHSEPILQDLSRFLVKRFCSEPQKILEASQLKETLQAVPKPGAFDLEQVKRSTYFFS
Method in brief: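 Reactions started with 500 μM (final) natural NTP or NTP analog. Time-point aliquots were quenched in EDTA/formamide, heated to 65 °C, resolved on 20% polyacrylamide/8 M urea gels, and product formation quantified by phosphorimaging.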

[8] = Inhibition of HCV genotype 1b recombinant NS5B RNA dependent RNA polymerase using sshRNA as substrate incubated for 5 mins prior to compound addition measured after 90 mins in presence of [33P]GTP
[9] = Toxicity in po dosed Sprague-Dawley rat assessed as necrosis in organs administered qd for 7 days; format: organism-based; settings: in vivo
Rattus norvegicus = assay: Toxicity in Sprague-Dawley rat assessed as death at 20 to 40 mg/kg, po qd for 7 days; format: organism-based; set-up: dose 20-40 mg/kg, route oral; settings: in vivo, 168 h
[10] = Cytotoxicity against human HuH7 cells after 3 days by fluorescence assay; format: cell-based; settings: Huh-7 cells
Method in brief: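 Huh-7 HCV replicon cells were seeded at 2000 cells/well in medium without Geneticin. Compounds were added as ten-point 1:3 DMSO dilutions in quadruplicate (final DMSO 0.44%), with […] as the 100% cytotoxicity control. After 3 days at 37 °C, cells were washed and given 400 nM calcein AM for 30 min at RT, and fluorescence read at ex 490/em 520 nm. Signal was normalized to DMSO and puromycin wells, and CC50 taken from a four-parameter Hill fit.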

Hepatitis C virus [11] = assay: Selectivity ratio of EC50 for HCV harboring NS5B RNA dependent RNA polymerase S282T mutant to EC50 for wild-type HCV; format: functional, Hepacivirus hominis
Syrian golden hamster [12] = assay: Cmax in golden syrian hamster assessed as liver triphosphate level at 1 mg/kg, iv by LC/MS/MS analysis; format: ADME, organism-based, Mesocricetus auratus; set-up: dose 1 mg/kg, route intravenous; settings: in vivo
Method in brief: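 Golden Syrian hamsters in groups of 12, dosed iv at 1 mg-equiv/kg in EtOH/PEG400/water adjusted to pH 4 with HCl (0.5 mg-equiv/mL). Liver homogenised in ice-cold 70% MeOH with 0.1% KOH, 67 mM EDTA and 0.25 μM Cl-ATP internal standard, then centrifuged, dried and reconstituted. Triphosphate measured by LC/MS/MS; endogenous ATP checked for sample stability.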

[13] = Lipophilicity, log D of the compound by HPLC/UV method; format: physicochemical
Method in brief: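 A 10 mM DMSO stock was diluted 1:100 into 1:1 acetonitrile/water, shaken 30 min, and analysed by HPLC/UV on a C18 column with 20 mM ammonium acetate/acetonitrile mobile phase.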

[14] = Toxicity in rat after 7 days; format: organism-based; settings: in vivo
Method in brief: (§3)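 Nonclinical 7-day toxicology study with daily dosing up to 300 mg/(kg day) in rats and up to 75 mg/(kg day) in dogs; NOAEL set from test-article related findings.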

[15] = Efflux ratio of apparent permeability across human Caco2 cells at 100 uM; format: ADME, cell-based; settings: Caco-2
Method in brief: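 Caco-2 monolayers grown to confluence for at least 21 days; membrane integrity checked by TEER after equilibration in transport buffer. Compound added to apical or basolateral side (duplicate wells) to give forward and reverse permeability. Receiver samples taken at 1 and 2 h, acetonitrile-precipitated, and quantified by LC/MS/MS. Papp calculated from receiver slope, volume and monolayer area. Recovery also measured.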

[16] = Oral absorption in beagle dog at 5 mg/kg, po by LC/MS/MS analysis; format: ADME, organism-based, Canis lupus familiaris; set-up: dose 5 mg/kg, route oral; settings: in vivo
Method in brief: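 Naive male beagle dogs were dosed once, orally at 5 mg/kg in EtOH/PEG 400/50 mM citrate buffer pH 4 (5/40/55), or intravenously at 0.5 mg/kg for reference. Plasma was sampled over 24 h and processed by acetonitrile precipitation. Bioavailability %F = AUC_po × Dose_iv / (AUC_iv × Dose_po).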

Syrian golden hamster [17] = assay: Cmax in golden syrian hamster assessed as liver triphosphate level at 5 mg/kg, po by LC/MS/MS analysis; format: ADME, organism-based, Mesocricetus auratus; set-up: dose 5 mg/kg, route oral; settings: in vivo
Method in brief: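 Groups of 12 Golden Syrian hamsters were dosed orally at 5 mg-equiv/kg. Vehicle was EtOH/PEG400/water buffered with 50 mM pH 4 citrate at 2.5 mg-equiv/mL. Liver was homogenized in four volumes of ice-cold 0.1% KOH/67 mM EDTA in 70% MeOH containing 0.25 μM Cl-ATP, then centrifuged, dried and reconstituted in 1 mM ammonium phosphate pH 7.0. Triphosphate was measured by LC/MS/MS, with endogenous ATP checked for sample stability.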

[18] = Toxicity in dog after 7 days; format: organism-based, Canis lupus familiaris; settings: in vivo; method in brief: as §3

Compound: CC(C)OC(=O)[C@H](C)N[P@](=O)(OC[C@H]1O[C@@](C#N)(c2ccc3c(N)ncnn23)[C@](C)(O)[C@@H]1OC(=O)C(C)C)Oc1ccccc1 [GS-6620]
- Activity (Hepatitis C virus [1]): 1.63 log10IU/ml
- Activity (Hepatitis C virus [2]): 1.73 log10IU/ml
- Activity (Hepatitis C virus [3]): 1.14 log10IU/ml
- MTD (Homo sapiens): 900 mg
- Stability [4]: Stable
- EC50 (Hepatitis C virus [5]): 0.068 µM

Compound: C[C@@]1(c2ccc3c(N)ncnn23)O[C@H](CO)[C@@H](O)[C@@]1(C)O
- EC50 (Hepatitis C virus [6]): > 89 µM
- inhibition [7]: 0.08%
- IC50 [8]: 55 µM

Compound: C[C@@]1(O)[C@H](O)[C@@H](CO)O[C@H]1c1ccc2c(N)ncnn12
- inhibition [7]: 21%
- NOAEL at 168 h [9]: < 5 mg/kg/day
- Activity (Rattus norvegicus): Toxic

Compound: CC(C)OC(=O)[C@H](C)NP(=O)(OC[C@H]1O[C@@](C#N)(c2ccc3c(N)ncnn23)[C@](C)(O)[C@@H]1OC(=O)C(C)C)Oc1ccccc1 (stereo partly drawn)
- CC50 at 72 h [10]: 47 µM
- Ratio EC50 (Hepatitis C virus [11]): >95
- Cmax (Syrian golden hamster [12]): 4.5 µM
- EC50 (Hepatitis C virus [6]): 0.61 µM
- logD [13]: 2.9
- NOAEL at 168 h [14]: > 300 mg/kg/day
- efflux ratio at 100 µM [15]: < 2
- Fa [16]: 88%
- Stability [4]: Stable
- Cmax (Syrian golden hamster [17]): 3.67 µM
- NOAEL at 168 h [18]: > 75 mg/kg/day
